For three compounds, IC50 and Kd results are on record in ChEMBL document CHEMBL1145281, “Potent bombesin-like peptides for GRP-receptor targeting of tumors with 99mTc: a preclinical study” (J Med Chem, 2005).

In experiment [1] the target is T1, Gastrin-releasing peptide receptor (Homo sapiens, UniProt P30550). Put plainly: Displacement of [125 I-Tyr4]BB from human gastrin releasing peptide receptor expressed in PC-3 cell membranes.
Experiment [2] deals with T1, Gastrin-releasing peptide receptor. The experiment is described as follows: Inhibition of gastrin releasing peptide receptor expressed in human prostate cancer cells. The format is cell-based, Cancer cell lines.
Experiment [3] addresses T2, Bombesin receptor subtype-3 (Homo sapiens, UniProt P32247).
T2 sequence (P32247 whole entry): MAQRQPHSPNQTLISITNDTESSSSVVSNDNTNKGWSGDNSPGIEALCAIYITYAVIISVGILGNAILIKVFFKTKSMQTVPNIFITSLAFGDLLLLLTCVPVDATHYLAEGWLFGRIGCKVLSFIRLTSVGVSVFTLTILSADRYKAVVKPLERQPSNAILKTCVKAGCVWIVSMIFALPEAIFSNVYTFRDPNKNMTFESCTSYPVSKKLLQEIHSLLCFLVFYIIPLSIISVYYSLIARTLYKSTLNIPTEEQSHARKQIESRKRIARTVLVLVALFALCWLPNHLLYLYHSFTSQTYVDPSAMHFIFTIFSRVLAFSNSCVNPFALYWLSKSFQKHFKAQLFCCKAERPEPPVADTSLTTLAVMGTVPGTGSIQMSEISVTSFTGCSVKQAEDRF
The experiment is described as follows: Inhibition of bombesin subtype 3 receptor expressed in human lung carcinoids.

The subject of the next experiment is PC-3. Put plainly: Equilibrium constant of compound for binding to the active sites in human PC-3 cell membranes. The format is functional. In outline:
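Saturation binding of 99mTc/99gTc-labelled peptides in PC-3 membrane homogenates (50 μg protein), 0.06–12 nM total peptide, two triplicate sets for total and nonspecific binding. HEPES pH 7.6 buffer with 1% BSA, 5.5 mM MgCl2, 35 μM bacitracin. 1 h at 37 °C. Nonspecific binding defined with [Tyr4]BB. Kd from Scatchard analysis.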

SMILES strings stand for the structures.

T1 sequence (P30550 whole entry): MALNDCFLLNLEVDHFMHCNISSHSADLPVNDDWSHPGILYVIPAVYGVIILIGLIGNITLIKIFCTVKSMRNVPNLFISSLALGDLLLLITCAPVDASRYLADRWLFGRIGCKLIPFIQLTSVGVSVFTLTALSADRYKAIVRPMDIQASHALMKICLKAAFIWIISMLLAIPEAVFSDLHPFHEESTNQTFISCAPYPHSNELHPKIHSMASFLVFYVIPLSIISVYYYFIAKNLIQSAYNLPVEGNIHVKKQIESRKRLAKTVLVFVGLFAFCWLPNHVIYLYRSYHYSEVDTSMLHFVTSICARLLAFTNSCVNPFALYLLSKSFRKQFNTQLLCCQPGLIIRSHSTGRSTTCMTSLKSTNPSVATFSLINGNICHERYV

Regarding `CCCC[C@H](NC(=O)[C@H](CC(C)C)NC(=O)[C@H](Cc1c[nH]cn1)NC(=O)CNC(=O)[C@@H](NC(=O)[C@H](C)NC(=O)[C@H](Cc1c[nH]c2ccccc12)NC(=O)[C@H](CCC(N)=O)NC(=O)COCC(=O)Nc1ccc(CC(CNCCN)CNCCN)cc1)C(C)C)C(N)=O`, the IC50 in experiment [1] was 600 pM; in experiment [2], 1300 pM; in experiment [3], above 100000 pM. Besides, binding in the experiment with PC-3 was characterised by a dissociation constant (Kd) of 140 pM.

On to `CSCC[C@H](NC(=O)[C@H](CC(C)C)NC(=O)[C@H](Cc1c[nH]cn1)NC(=O)CNC(=O)[C@@H](NC(=O)[C@H](C)NC(=O)[C@H](Cc1c[nH]c2ccccc12)NC(=O)[C@H](CCC(N)=O)NC(=O)COCC(=O)Nc1ccc(CC(CNCCN)CNCCN)cc1)C(C)C)C(N)=O`, for which the half-inhibitory concentration (IC50) in experiment [1] is 80 pM; in experiment [2], 650 pM; in experiment [3] it was 37000 pM. For the same compound, binding with PC-3 was characterised by a dissociation constant (Kd) of 70 pM.

For the compound `CCCC[C@H](NC(=O)[C@H](CC(C)C)NC(=O)[C@H](Cc1c[nH]cn1)NC(=O)CNC(=O)[C@@H](NC(=O)[C@H](C)NC(=O)[C@H](Cc1c[nH]c2ccccc12)NC(=O)[C@H](CCC(N)=O)NC(=O)[C@H](CC(N)=O)NC(=O)CNC(=O)[C@H](Cc1ccc(O)cc1)NC(=O)[C@H](CCCN=C(N)N)NC(=O)[C@H](CCC(N)=O)NC(=O)[C@@H]1CCCN1C(=O)C(CNCCN)CNCCN)C(C)C)C(N)=O`, the IC50 in experiment [1] is 150 pM; in experiment [2], 1940 pM; in experiment [3], above 100000 pM.
